# From PubChem BioAssay
# PAFAH2 inh: PAFAH2 (human) inhibition. recombinant PAFAH2, FP-rhodamine activity probe, fluorescence polarization. inhibition, % at 3.39 µM. hit rate 0.99% among 340,000;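 active = inhibition above the mean over all tested compounds plus 3 SD, cut at about 30% in these data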;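 note: inhibitors block probe labeling of enzyme so polarization drops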
# PAFAH1B3 FP inh: blocks human PAF acetylhydrolase 1B catalytic subunit 3; hit rate 0.28% among 340,000; Q15102; inhibition, % at 3.39 µM; AID 492972; recombinant PAFAH1B3, FP-rhodamine probe, fluorescence polarization;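 active = inhibition above the screen-wide average of all tested compounds plus 3 SD, cut at about 25% in these data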
# pPAFAH FP inh: pPAFAH (human) enzyme inhibition. recombinant pPAFAH, FP-rhodamine probe fluorescence polarization. hit rate 1.5% among 330,000. Q13093. inhibition, % at 3.39 µM;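 active = inhibition above the mean inhibition across the screen plus 3 SD, cut at about 25% in these data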;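 note: inhibitors block binding of the rhodamine activity-based probe so polarization drops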
# RBBP9 inh: blocks human serine hydrolase RBBP9; hit rate 0.2% among 220,000; recombinant RBBP9, FP-Rh probe fluorescence polarization; O75884; inhibition, % at 7.94 µM;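 active = inhibition above the campaign mean of all tested compounds plus 3 SD, cut at about 14% in these data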
# Target sequence (O75884 whole entry, looked up): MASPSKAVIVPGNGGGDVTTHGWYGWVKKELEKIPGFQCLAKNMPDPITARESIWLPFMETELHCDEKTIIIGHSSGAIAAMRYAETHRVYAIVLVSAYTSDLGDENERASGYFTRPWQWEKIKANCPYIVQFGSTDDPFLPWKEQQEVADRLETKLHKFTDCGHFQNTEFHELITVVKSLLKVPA
#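 Test system: recombinant human RBBP9; Timing: 30 min then 45 min, 25 °C; Detection: fluorescence polarization; Control set: RBBP9 with DMSO as uninhibited control, no-protein wells as full inhibition; Compound dosing: one concentration, 7.94 µM nominal, 0.794% DMSO; Probe or stimulus: FP-Rh activity-based probe, 375 nM before mixing.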
# PAFAH1B2 FP inh: blocks human PAF acetylhydrolase 1b catalytic subunit 2; P68402; recombinant PAFAH1B2, FP-rhodamine activity probe, fluorescence polarization; inhibition, % at 3.39 µM; hit rate 1.2% among 340,000;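 active = inhibition above the mean of all tested compounds plus 3 SD, cut at about 24% in these data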
# Target sequence (P68402 whole entry, looked up): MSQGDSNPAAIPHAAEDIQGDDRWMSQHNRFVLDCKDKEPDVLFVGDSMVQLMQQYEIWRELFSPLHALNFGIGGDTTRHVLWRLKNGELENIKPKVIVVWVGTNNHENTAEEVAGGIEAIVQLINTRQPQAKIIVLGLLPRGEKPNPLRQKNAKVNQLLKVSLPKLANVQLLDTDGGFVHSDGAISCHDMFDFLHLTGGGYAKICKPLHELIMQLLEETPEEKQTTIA
# A number is an active result; - = inactive; . = not tested or not shown. Shown are actives, neighbours in structure and some others; about 2.7% of the full set was active somewhere.
SMILES,PAFAH2 inh,PAFAH1B3 FP inh,pPAFAH FP inh,RBBP9 inh,PAFAH1B2 FP inh
CC1CCCCN1C(=O)CCS(=O)(=O)c1cccc2nonc12 (stereo unspecified),-,-,-,-,-
COCCCN(Cc1cccs1)S(=O)(=O)c1csc(C(N)=O)c1,-,-,-,.,-
O=C(OCc1c(-c2ccccc2)ncc2ccccc12)c1ccco1,-,-,32,.,-
COC(=O)c1c(-c2ccccc2)csc1NC(=O)c1ccco1,-,-,-,-,-
COC(=O)c1sc(-c2ccc(Cl)cc2)cc1NC(=O)COCC(=O)O,-,-,-,-,42.5
COc1cc(OC)cc(-c2c(-c3cccs3)c3cc(-c4ccc(SC)cc4)ccc3n2C)c1,-,-,-,.,-
CC(C)C(=O)NC(c1ccccc1)c1cc([N+](=O)[O-])c2cccnc2c1O (stereo unspecified),-,-,34,-,-
COc1cccc(C(=O)Nc2ccc(NC(=O)C3CC=CCC3C(=O)O)cc2)c1 (stereo unspecified),-,-,-,.,-
CCOc1ccc(OCCC(=O)OCC(=O)Nc2ccc(Cl)cn2)cc1,-,-,25,.,-
Cc1ccc(NC(=S)N2CCSC2c2cccs2)cc1 (stereo unspecified),-,-,-,-,-
C[C@H](NC(=O)[C@H](Cc1ccccc1)NC(=O)c1cc2cc(Cl)ccc2n1C)C(=O)O,-,-,-,.,-
C#CCOCCOCCOCCNc1nc(N2CCN(C(=O)CCCCCCCCCCNC(=O)Cn3cc(C[C@@H](C)O)nn3)CC2)nc(N2CCN(C(=O)CCCCCCCCCCNC(=O)[C@@H](CCC(=O)O)n3cc(CCCCCN)nn3)CC2)n1,-,-,-,.,-
CC1(C)CSC(C)(C)C(=O)N1,-,-,.,.,-
CC1(COS(N)(=O)=O)CCCCC1,-,-,-,.,35
CNC(=O)c1ccsc1NC(=O)C1CCN(S(=O)(=O)c2ccc(Cl)s2)CC1,-,-,-,.,27
COc1ccccc1NC(=O)COC(=O)c1cc(C)oc1C,-,-,-,.,-
COc1ccccc1NC(=O)COC(=O)C1CCCC1,-,-,-,.,-
COc1cc(/C=N/N2CCN(c3ccc(Cl)cc3)CC2)cc(OC)c1OC(C)=O,-,-,-,.,25
CCOC(=O)NC(=O)CSc1nc(-c2ccc(C)c(C)c2)cn1-c1ccccc1,-,-,32,-,-
Cc1ccc(-c2cn(-c3ccccc3)c(SCC(N)=O)n2)cc1C,-,-,30,-,-
Cc1cc(C)c(C(=O)OCC(=O)NCc2cccs2)c(C)c1,-,-,-,-,-
O=C(Nc1ccc(S(=O)(=O)N2CCOCC2)cc1)c1ccco1,-,-,-,-,-
COc1cc(Cl)c(C)cc1NC(=O)CSc1ccc(C)cc1,-,-,-,-,34
C=CC[C@H](CC(=O)N[C@H](CO)Cc1ccccc1)C(=O)N[C@@H](COC(=O)[C@@H](CC=C)Cc1ccc(F)cc1)Cc1c[nH]c2ccccc12,-,-,-,.,-
CCCn1nnc(NC(=O)Cc2ccc(Cl)cc2)n1,-,-,-,-,27
SMILES,PAFAH2 inh,PAFAH1B3 FP inh,pPAFAH FP inh,RBBP9 inh,PAFAH1B2 FP inh
O=C(/C=C\c1ccco1)NC(=S)Nc1ccccc1O,-,-,32.9,-,-
CCCOc1ccc(C(CC(=O)O)NC(=O)C(c2ccccc2)c2ccccc2)cc1 (stereo unspecified),-,-,-,.,26
Cc1nc(NC(=O)c2ccccc2)sc1C1(C)CC(c2ccc(OC(F)(F)F)cc2)=NO1 (stereo unspecified),.,.,-,.,.
COc1cc(S(=O)(=O)Nc2ccc(Br)cc2)ccc1N,-,-,25,-,-
O=C(COC(=O)C1CC1)Nc1ccc(Cl)cc1Cl,64,-,-,.,-
CCC(=O)NC(c1ccco1)c1cc(Cl)c2cccnc2c1O (stereo unspecified),-,-,-,-,-
CN(C)S(=O)(=O)c1ccc(Cl)c(NC(=O)COC(=O)CCC2CCCCC2)c1,37.7,-,25.2,.,-
CC1CCN(S(=O)(=O)c2cnc(Cl)c(Br)c2)CC1,-,-,-,-,26
CCCc1cc2c(OC(=O)CC)c(-c3ccc(C(=O)OCC)o3)c(=O)oc2cc1OC,67.2,60.5,-,-,-
CC1(C)CCC[C@]2(C)[C@H]3CC(=O)O[C@]3(C)CC[C@@H]12,-,-,-,.,-
O=C(Cc1ccc(S(=O)(=O)N2CCOCC2)s1)Nc1nc2c(s1)CCCC2,-,-,32.5,-,-
CCOC(=O)c1cc(-c2ccccc2)sc1NC(=O)CSc1nnc(N)s1,-,-,25,-,-
COc1ccc(/C=C2\SC(=S)N(NS(=O)(=O)c3ccc(C)cc3)C2=O)c(OC)c1,-,-,-,.,-
CC(=O)OC[C@]12CC[C@H]3[C@@](C)(CC[C@H]4C(C)(C)CCC[C@]34C)[C@@H]1C[C@H](C1=CC(=O)O[C@@H]1OC(C)=O)O2,.,.,45,.,.
O=C(CSc1nc2c(c(=O)n1-c1ccc(Cl)cc1)SCC2)Nc1ccc2c(c1)OCCO2,-,-,-,-,-
O=C(COC(=O)/C=C/c1ccc(S(=O)(=O)N2CCOCC2)cc1)NCc1ccc2c(c1)OCO2,-,-,-,-,-
N#CC1=C(SCC(=O)NC23CC4CC(CC(C4)C2)C3)NC(=O)C(C#N)C12CCCCC2 (stereo unspecified),33,-,-,-,37
O=C(Nc1nnc(CCc2ccccc2)s1)c1ccc(F)cc1,-,-,-,.,-
COc1ccccc1NC(=O)COC(=O)CCC1CCCC1,-,-,29.1,.,-
COc1ccc(CNc2oc(COc3ccc(Cl)cc3)nc2C#N)cc1,-,-,-,-,28
C#CCOCCOCCOCCNc1nc(N2CCN(C(=O)CCCCCCCCCCNC(=O)Cn3cc(C[C@@H](C)O)nn3)CC2)nc(N2CCN(C(=O)CCCCCCCCCCNC(=O)[C@H](CCCCN)n3cc(CCCC(=O)O)nn3)CC2)n1,-,-,25.3,.,-
Cc1ccc(NS(=O)(=O)c2ccc3c(c2)CCC(=O)N3)cc1C,-,-,-,-,-
C=CCOC(=O)C(=O)/C=C/c1ccc2c(c1)Cc1ccccc1-2,-,-,27,-,-
O=C(CN1CCSC1=NCc1ccccc1)c1ccc(Cl)cc1,-,-,-,-,-
CCCCC1CCC(C(=O)Nc2ccc(N3CCOCC3)cc2N2CCOCC2)CC1 (stereo unspecified),-,-,-,.,-
SMILES,PAFAH2 inh,PAFAH1B3 FP inh,pPAFAH FP inh,RBBP9 inh,PAFAH1B2 FP inh
COc1ccc(NC(=O)Cc2cccs2)c(OC)c1,-,-,-,-,-
CCCCNC(=O)Oc1ccc(C(=O)N2c3ccccc3NC(=O)C2C)cc1 (stereo unspecified),-,-,-,.,34
CC1CC(C)CN(C(=O)COC(=O)c2ccc3ccccc3n2)C1 (stereo unspecified),-,-,-,.,-
CCN1CCN(C(CNS(=O)(=O)c2ccc(Br)cc2)c2cccnc2)CC1 (stereo unspecified),-,-,-,.,-
Cc1ccc(C)c(OCc2cc(C(=O)N3CCOCC3)no2)c1,-,-,-,.,-
CS/C(N)=N/N=C/c1cc(C)ccc1O,-,-,-,-,-
